An excerpt weighted towards active compounds, which were near 1.1% of everything screened.
CAL PDZ FP-1: CAL PDZ (human) peptide binding inhibition; Q9HD26; purified CAL PDZ, TMR-peptide fluorescence polarization, 1 h; inhibition, % at 24.9 µM; 300,000 tested, 0.92% active; AID 602252;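 active means mean inhibition of at least 30% with at least half of replicates also reaching 30%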;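 further: 0% = DMSO neutral control and 100% = excess unlabeled competitor peptide PRC23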
ERp5 block: inhibitors of human ERp5 | Q15084 | ERp5 insulin aggregation, absorbance 650 nm, 90 min | inhibition, % at 9.99 µM | 350,000 tested, 0.05% active | AID 651711;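 active means mean replicate inhibition above about 25%, with every replicate also reaching it, limit read from the data, passing the limit was not always enough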
Rin1-Abl PPI inh: inhibitors of human Rin1-Abl protein interaction; P00519+Q13671; TR-FRET Rin1/Abl binding, biochemical; inhibition, % at 7.35 µM; 360,000 tested, 0.4% active; in the data active means inhibition above about 5%, passing the limit was not always enough
PDI turbidity: inhibitors of human protein disulfide isomerase | P07237 | PDI insulin aggregation turbidity, A650, 90 min | inhibition, % at 10 µM | 350,000 tested, 0.052% active | AID 588391;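 active means mean inhibition across replicates of 30% or more, whatever share of single replicates reach that level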
CAL PDZ FP-2: human CAL PDZ-peptide interaction inhibition; AID 504414; purified CAL PDZ, TMR-peptide fluorescence polarization, 1 h; Q9HD26; inhibition, % at 20 µM; 330,000 tested, 0.02% active;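 active means highest replicate inhibition of at least 40%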;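 further: plate controls were DMSO neutral control wells for no effect and unlabeled competitor peptide control wells for full effect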
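Material: tagged CAL PDZ domain; buffer or medium: 25 mM sodium phosphate pH 7.4, 150 mM NaCl, TCEP, IgG, Thesit; compound dosing: single point, 20 µM; schedule: 1 h incubation at room temperature before polarization reading; measured by: FP readout, S and P plane fluorescence; read-out basis: percent inhibition from loss of millipolarization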
ERAP1 inh: ERAP1 (human) enzyme inhibition; recombinant ERAP1, Leu-AMC fluorescence, 60 min; Q9NZ08; 340,000 tested, 0.15% active; inhibition, % at 10.7 µM; AID 652197;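 active means mean replicate inhibition of at least 30%, or all replicates individually reaching that 30% level; inactive means mean below 30% and not every replicate reaching it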;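 further: 0% = neutral control wells and 100% = L-leucinethiol positive control wells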
* marks the source's active call; other numbers are inactive results; . = no result given.

SMILES | CAL PDZ FP-1 | ERp5 block | Rin1-Abl PPI inh | PDI turbidity | CAL PDZ FP-2 | ERAP1 inh
CN(C)C(=O)c1cccc(-c2ccc([C@H]3[C@H]4CN(C(=O)CC5CC5)CC(=O)N4[C@H]3CO)cc2)c1 | . | 4 | . | . | . | 1
O=C(Nc1ccc2ccccc2c1)c1cccc2ccccc12 | 70* | 3 | 3 | -3 | 0 | 1
c1cc[n+](CCCC[n+]2ccccc2)cc1 | -1 | 0 | 0 | 14 | 0 | 0
COc1ccc(NC(=O)NC2(C(=O)N3CCCCCC3)CCCCC2)cc1 | -2 | . | 4 | -11 | -4 | .
CC(C)(C)c1ccc(C(=O)NCCC(=O)NNC(=O)COc2ccc(F)cc2)cc1 | 33* | -7 | 2 | -10 | 0 | 1
CCCCOC(=O)C1=C(C)N(C)C(=O)NC1c1cc2c(cc1Br)OCO2 (centres undefined) | . | -1 | -2 | 2 | . | 2
C=CCn1c(-c2cccc3ccccc23)n[nH]c1=S | 50* | . | -3 | 0 | -1 | .
CO[C@@H]1CN(C)C(=O)c2ccc(NS(C)(=O)=O)cc2OC[C@H](C)N(C(=O)C2CC2)C[C@@H]1C | . | -3 | . | . | . | 1
CC1CN(CCOc2ccc(F)cc2)CC(C)O1 (centres undefined) | 42* | 0 | -2 | 16 | 0 | -4
CN(C)C(=O)C[C@H]1C[C@@H]2c3cc(NS(C)(=O)=O)ccc3O[C@@H]2[C@H](CO)O1 | . | 15 | . | . | . | -1
COc1ccc2c3c([nH]c2c1)[C@@H](CO)N(S(C)(=O)=O)CC31CCN(C(=O)c2ccccc2)CC1 | . | 7 | . | . | . | -2
Cc1ccc([N+](=O)[O-])cc1NC1CC(O)C(CO)O1 (centres undefined) | 31* | 4 | -3 | 1 | 1 | -2
COc1ccc(-n2nnc3c(SCC(=O)N4CCCc5ccccc54)ncnc32)cc1 | 60* | 8 | -3 | 4 | 15 | 2
CSc1nsc(SCC(=O)NCc2ccc(C)cc2)n1 | 71* | -1 | -1 | -4 | . | 1
O=C(c1cnn(C(=O)CN2CCCC2=O)c1)c1ccccc1O | 93* | -3 | -1 | -5 | 13 | 0
COc1ccc(S(=O)(=O)N2CCN(C(=O)c3ccco3)CC2)c(C)c1C | 75* | -5 | -1 | -1 | 7 | 0
CC(=O)N1c2ccc(S(=O)(=O)N3CCCCC3)cc2CC1C(=O)NCc1ccccc1C (centres undefined) | 39* | -1 | -2 | -6 | -1 | 1
CN(CC(=O)Nc1ccc(F)cc1)C(=O)c1cn(-c2ccccc2)nc1-c1cccs1 | 31* | 3 | -2 | -2 | -1 | 0
COc1cc2cccc(OC)c(=O)c2c(OC)c1OC | -2 | 6 | 2 | . | 0 | .
COc1ccc2[nH]c(=O)c(CN(C(=O)C3CCCO3)c3ccc(C)c(C)c3)cc2c1 (centres undefined) | 48* | 4 | -1 | 1 | -1 | .
NS(=O)(=O)c1ccc(CCNC(=O)COC(=O)c2ccc([N+](=O)[O-])o2)cc1 | 10 | -1 | 5 | 11 | 1 | -3
Cc1ccc(NC(=O)C(c2ccc(Cl)cc2Cl)N2CCCC2)cc1 (centres undefined) | -1 | 2 | -4 | -5 | -3 | 5
CN(C)CCCNC(=O)C[C@@H]1CC[C@@H](NS(=O)(=O)c2ccc(F)cc2)[C@H](CO)O1 | . | 0 | . | . | . | -1
C[C@@H]1CCCCO[C@H](CN(C)S(=O)(=O)c2ccc(Cl)cc2)[C@@H](C)CN([C@H](C)CO)C(=O)c2cc(NC(=O)CCCN(C)C)ccc2O1 | . | 3 | . | . | . | -4
C#CCN(C(=O)c1ccc(OC2CCN(Cc3ccccn3)CC2)cc1)C1CCCCC1 | 55* | 4 | 1 | -6 | 1 | 3
SMILES | CAL PDZ FP-1 | ERp5 block | Rin1-Abl PPI inh | PDI turbidity | CAL PDZ FP-2 | ERAP1 inh
COc1ccccc1C(=O)Nc1ccc2c(c1)nc(CN1CCCCC1)n2C | 71* | -4 | -2 | 7 | -1 | 0
Cc1ccccc1N/C(=N/S(=O)(=O)c1ccccc1)c1ccc(F)cc1 | 7 | 1 | 0 | 8 | -2 | 0
C[C@@H]1CCCCO[C@H](CN(C)Cc2ccc(C(=O)O)cc2)[C@H](C)CN([C@@H](C)CO)C(=O)c2cc(NC(=O)Nc3cccc4ccccc34)ccc2O1 | . | 6 | . | . | . | -2
C[C@@H]1CCCCO[C@H](CN(C)S(=O)(=O)c2ccc(Cl)cc2)[C@@H](C)CN([C@@H](C)CO)C(=O)c2cc(NC(=O)C3CCCCC3)ccc2O1 | . | 4 | . | . | . | -1
O=C(Cc1cccc2ccccc12)Nc1cc(C(=O)O)cc(C(=O)O)c1 | 44* | 1 | -1 | 15 | -1 | 0
CN1CCC(C2(O)c3ccccc3CSc3sccc32)CC1 (centres undefined) | 110* | . | 2 | 3 | . | .

Compound activity from PubChem BioAssay.
